From ChEMBL document CHEMBL1123153, “Synthesis and antitumor and antiviral properties of 5-alkyl-2'-deoxyuridines, 3',5'-cyclic monophosphates, and neutral cyclic triesters” (1986)
Converted amounts (≈) assume the structure as drawn.

Tests used:
Format in all cases: functional
Human alphaherpesvirus 2 [1] = assay: Antiviral activity against Herpes Simplex Virus-2(Lyons)
Human alphaherpesvirus 2 [2] = assay: Antiviral activity against Herpes Simplex Virus-2(196)
Human alphaherpesvirus 1 [3] = assay: Antiviral activity against Herpes Simplex Virus-1(F)
Human alphaherpesvirus 1 [4] = assay: Antiviral activity against Herpes Simplex Virus-1(KOS)
Human alphaherpesvirus 1 [5] = assay: Antiviral activity against Herpes Simplex Virus-1 (McIntyre)
Human alphaherpesvirus 2 [6] = assay: Antiviral activity against Herpes Simplex Virus-2(G)
Raji [7] = assay: Cytostatic activity against proliferation of Raji/TK cells; conditions: Homo sapiens, read-out: ID50 (the source's name)
Raji [8] = assay: Cytostatic activity against proliferation of Raji/0 cells; conditions: Homo sapiens, read-out: ID50 (the source's name)
Vaccinia virus = assay: Antiviral activity against vaccinia virus; conditions: Orthopoxvirus vaccinia
[9] = system: Vesicular stomatitis virus; assay: Antiviral activity against vesicular stomatitis virus
L1210 [10] = assay: Cytostatic activity against proliferation of L1210/0 cells; conditions: Mus musculus, read-out: ID50 (the source's name)
How it was run: (§1)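 Murine leukemia L1210 cells: parental L1210/0 and L1210/BdUrd, a thymidine-kinase-deficient mutant selected from L1210/0 by growth in the presence of 260 µg/mL 5-bromo-2'-deoxyuridine. Value is the dose inhibiting tumor cell proliferation by 50% (ID50).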

L1210 [11] = assay: Cytostatic activity against proliferation of L1210/BdU cells; conditions: Mus musculus, read-out: ID50 (the source's name); how it was run: as §1
L1210 [12] = assay: Compound was tested for Cytostatic activity against proliferation of L1210/0 cells (murine leukemia L1210 cell line); conditions: Mus musculus, read-out: ID50 (the source's name); how it was run: as §1
L1210 [13] = assay: Compound was tested for Cytostatic activity against proliferation of L1210/BdU cells (thymidine kinase deficient L1210 cell line); conditions: Mus musculus, read-out: ID50 (the source's name); how it was run: as §1
Raji [14] = assay: Compound was tested for Cytostatic activity against proliferation of Raji/0 cells (human lymphoblast Raji cells line); conditions: read-out: ID50 (the source's name)
Raji [15] = assay: Compound was tested for Cytostatic activity against proliferation of Raji/TK cells (thymidine kinase deficient Raji cell line); conditions: Homo sapiens, read-out: ID50 (the source's name)

SMILES | MIC50 (Human alphaherpesvirus 2 [1]) [µg/mL] | MIC50 (Human alphaherpesvirus 2 [2]) [µg/mL] | MIC50 (Human alphaherpesvirus 1 [3]) [µg/mL] | MIC50 (Human alphaherpesvirus 1 [4]) [µg/mL] | MIC50 (Human alphaherpesvirus 1 [5]) [µg/mL] | MIC50 (Human alphaherpesvirus 2 [6]) [µg/mL] | IC50 (Raji [7]) [µg/mL] | IC50 (Raji [8]) [µg/mL] | MIC50 (Vaccinia virus) [µg/mL] | MIC50 [9] [µg/mL] | IC50 (L1210 [10]) [µg/mL] | IC50 (L1210 [11]) [µg/mL] | IC50 (L1210 [12]) [µg/mL] | IC50 (L1210 [13]) [µg/mL] | IC50 (Raji [14]) [µg/mL] | IC50 (Raji [15]) [µg/mL]
CCCCCCCCc1cn([C@H]2C[C@@H]3OP(=O)(O)OC[C@H]3O2)c(=O)[nH]c1=O.N | > 200 | > 200 | > 200 | > 200 | > 200 | > 200 | 184 | 165 | 20 | > 200 | 164 | 193 | – | – | – | –
CCCCCCc1cn([C@H]2C[C@@H]3OP(=O)(O)OC[C@H]3O2)c(=O)[nH]c1=O.N | 300 | > 400 | > 400 | > 400 | > 400 | > 400 | > 500 | > 500 | > 400 | > 400 | > 500 | > 500 | – | – | – | –
CC(C)c1cn([C@H]2C[C@H](O)[C@@H](CO)O2)c(=O)[nH]c1=O [EPERVUDINE] | 100 (≈ 370 µM) | 400 (≈ 1480 µM) | 2 (≈ 7.4 µM) | 7 (≈ 25.9 µM) | 1 (≈ 3.7 µM) | 40 (≈ 148 µM) | – | – | 300 (≈ 1110 µM) | > 400 | – | – | > 500 | > 500 | > 500 | > 500
CC(C)c1cn([C@H]2C[C@@H]3OP(=O)(O)OC[C@H]3O2)c(=O)[nH]c1=O.N | > 200 | > 200 | > 200 | > 200 | > 200 | > 200 | > 500 | > 500 | > 200 | > 200 | > 500 | > 500 | – | – | – | –
CCCc1cn([C@H]2C[C@H](O)[C@@H](CO)O2)c(=O)[nH]c1=O | 7 (≈ 25.9 µM) | 40 (≈ 148 µM) | 7 (≈ 25.9 µM) | 2 (≈ 7.4 µM) | 2 (≈ 7.4 µM) | 10 (≈ 37 µM) | > 500 | > 500 | 200 (≈ 740 µM) | > 200 | > 500 | > 500 | – | – | – | –
CCCCCCCCc1cn([C@H]2C[C@H](O)[C@@H](CO)O2)c(=O)[nH]c1=O | 100 (≈ 294 µM) | > 100 | > 100 | > 100 | > 100 | 100 (≈ 294 µM) | 140 (≈ 411 µM) | 52 (≈ 153 µM) | 7 (≈ 20.6 µM) | > 100 | 66 (≈ 194 µM) | 72 (≈ 212 µM) | – | – | – | –
CCCCCc1cn([C@H]2C[C@H](O)[C@@H](CO)O2)c(=O)[nH]c1=O | 70 (≈ 235 µM) | > 400 | 10 (≈ 33.5 µM) | 20 (≈ 67 µM) | 40 (≈ 134 µM) | 70 (≈ 235 µM) | 328 (≈ 1100 µM) | 334 (≈ 1120 µM) | 300 (≈ 1010 µM) | > 400 | 476 (≈ 1600 µM) | 477 (≈ 1600 µM) | – | – | – | –
O=c1[nH]c(=O)n([C@H]2C[C@H](O)[C@@H](CO)O2)cc1/C=C/Br [BRIVUDINE] | 1 (≈ 3 µM) | 100 (≈ 300 µM) | 0.02 (≈ 0.06 µM) | 0.02 (≈ 0.06 µM) | 0.02 (≈ 0.06 µM) | 1 (≈ 3 µM) | – | – | 2 (≈ 6 µM) | > 400 | – | – | – | – | – | –
CCCCCCc1cn([C@H]2C[C@H](O)[C@@H](CO)O2)c(=O)[nH]c1=O | 300 (≈ 960 µM) | – | > 400 | > 400 | 300 (≈ 960 µM) | 400 (≈ 1280 µM) | 173 (≈ 554 µM) | 151 (≈ 483 µM) | 300 (≈ 960 µM) | – | 172 (≈ 551 µM) | 195 (≈ 624 µM) | – | – | – | –
CCc1cn([C@H]2C[C@H](O)[C@@H](CO)O2)c(=O)[nH]c1=O [EDOXUDINE] | 0.2 (≈ 0.78 µM) | 2 (≈ 7.8 µM) | 2 (≈ 7.8 µM) | 0.7 (≈ 2.73 µM) | 0.2 (≈ 0.78 µM) | 0.4 (≈ 1.56 µM) | > 500 | 2.9 (≈ 11.3 µM) | 0.7 (≈ 2.73 µM) | > 400 | 1.6 (≈ 6.24 µM) | > 500 | – | – | – | –
CCc1cn([C@H]2C[C@@H]3OP(=O)(O)OC[C@H]3O2)c(=O)[nH]c1=O.N | 7 | 150 | 70 | 70 | 70 | 10 | > 500 | 60 | 70 | > 400 | 55 | > 500 | – | – | – | –
CCCCCc1cn([C@H]2C[C@@H]3OP(=O)(O)OC[C@H]3O2)c(=O)[nH]c1=O.N | > 400 | > 400 | > 400 | > 400 | > 400 | > 400 | > 500 | > 500 | > 400 | > 400 | > 500 | > 500 | – | – | – | –
CCCc1cn([C@H]2C[C@@H]3OP(=O)(O)OC[C@H]3O2)c(=O)[nH]c1=O.N | 400 | > 400 | 300 | 150 | 150 | 400 | > 500 | > 500 | > 400 | > 400 | > 500 | > 500 | – | – | – | –
CCCCc1cn([C@H]2C[C@H](O)[C@@H](CO)O2)c(=O)[nH]c1=O | 20 (≈ 70.3 µM) | > 400 | 70 (≈ 246 µM) | 20 (≈ 70.3 µM) | 20 (≈ 70.3 µM) | 150 (≈ 528 µM) | > 500 | > 500 | 300 (≈ 1060 µM) | > 400 | > 500 | > 500 | – | – | – | –
CCCCc1cn([C@H]2C[C@@H]3OP(=O)(O)OC[C@H]3O2)c(=O)[nH]c1=O.N | 300 | > 400 | > 400 | > 400 | > 400 | > 400 | 165 | 82 | 300 | > 400 | 28.4 | 33.5 | – | – | – | –
